ChEMBL document CHEMBL1148725, “2,2,2-Trichloro-N-({2-[2-(dimethylamino)ethyl]-1,3-dioxo-2,3-dihydro-1H-benzo[de]isoquinolin- 5-yl}carbamoyl)acetamide (UNBS3157), a novel nonhematotoxic naphthalimide derivative with potent antitumor activity” (J Med Chem, 2007)
pIC50: −log10 of the molar value.

How the values were obtained:
[1] = test system: Mus musculus; assay: Hematotoxicity in B6D2F1 mouse assessed as RBC count at 5 mg/kg, iv; assay type: organism-based; parameters: dose 5 mg/kg, route intravenous; details: in vivo
[2] = test system: L1210; assay: Antitumor activity in L1210 cells xenografted B6D2F1 mouse at 20 mg/kg, ip relative to control; assay type: functional; details: route intraperitoneal
Summary of the method: (§1)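 Mice grafted with L1210 leukaemia cells on day 0, then dosed i.p. four times weekly on days 1-4 and 8-11. Five mice per group. Outcome is %T/C, the median survival of treated over control. Kruskal-Wallis test followed by Dunn comparisons against control.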

[3] = test system: L1210; assay: Antitumor activity in L1210 cells xenografted B6D2F1 mouse at 120 mg/kg, ip relative to control; assay type: functional; details: route intraperitoneal; summary of the method: as §1
[4] = test system: MCF7; assay: Antiproliferative activity against MCF7 cells after 72 hrs by MTT assay; assay type: functional, cell-based, Homo sapiens; details: mcf7
Summary of the method: (§2)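 Cells cultured with each compound for three days; growth then read by the MTT colorimetric assay and reported as IC50 (µM).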

[5] = test system: Mus musculus; assay: Hematotoxicity in ip dosed B6D2F1 mouse assessed as decrease in platelet count; assay type: organism-based; details: in vivo
Summary of the method: (§3)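 Healthy female B6D2F1 mice, 10 per group, dosed i.p. three times weekly for five weeks at two dose levels set relative to MTD. Vehicle DMSO/saline 5:95 v/v. Killed 3 days after the last dose; blood platelet, RBC and WBC counts taken with a Coulter counter.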

[6] = test system: Mus musculus; assay: Hematotoxicity in B6D2F1 mouse assessed as WBC count at 10 mg/kg, po; assay type: organism-based; parameters: dose 10 mg/kg, route oral; details: in vivo
[7] = Toxicity in ip dosed B6D2F1 mouse; assay type: organism-based; details: in vivo
Summary of the method: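 Acute MTD was set by a single i.p. dose to groups of three healthy female B6D2F1 mice, at 2.5, 5, 10, 20, 40, 80 and 160 mg/kg. The MTD is the dose just below the lowest dose that killed at least one mouse.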

[8] = Antiproliferative activity against Hs683 cells after 72 hrs by MTT assay; assay type: functional, cell-based, Homo sapiens, Hs 683; details: hs 683; summary of the method: as §2
[9] = test system: Mus musculus; assay: Hematotoxicity in B6D2F1 mouse assessed as platelet count at 20 mg/kg, po; assay type: organism-based; parameters: dose 20 mg/kg, route oral; details: in vivo
[10] = test system: Mus musculus; assay: Hematotoxicity in B6D2F1 mouse assessed as WBC count at 40 mg/kg, po; assay type: organism-based; parameters: dose 40 mg/kg, route oral; details: in vivo
[11] = test system: Mus musculus; assay: Hematotoxicity in B6D2F1 mouse assessed as RBC count at 20 mg/kg, po; assay type: organism-based; parameters: dose 20 mg/kg, route oral; details: in vivo
[12] = test system: Mus musculus; assay: Hematotoxicity in B6D2F1 mouse assessed as WBC count at 5 mg/kg, iv; assay type: organism-based; parameters: dose 5 mg/kg, route intravenous; details: in vivo
[13] = test system: Mus musculus; assay: Hematotoxicity in B6D2F1 mouse assessed as platelet count at 10 mg/kg, po; assay type: organism-based; parameters: dose 10 mg/kg, route oral; details: in vivo
[14] = test system: HCT-15; assay: Antiproliferative activity against HCT15 cells after 72 hrs by MTT assay; assay type: functional, cell-based, Homo sapiens; details: hct-15; summary of the method: as §2
[15] = Antiproliferative activity against U373MG cells after 72 hrs by MTT assay; assay type: functional, cell-based, Homo sapiens, U-373MG ATCC; details: u-373mg atcc; summary of the method: as §2
[16] = test system: Mus musculus; assay: Toxicity in B6D2F1 mouse at 120 mg/kg, ip; assay type: organism-based; parameters: dose 120 mg/kg, route intraperitoneal; details: in vivo
Summary of the method: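 Healthy female B6D2F1 mice, 10 per group, dosed i.p. in DMSO/saline (5:95 v/v) three times weekly for five weeks at two levels set relative to MTD; sacrificed 3 days after final dose; platelet, RBC and WBC counted by Coulter counter.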

[17] = test system: L1210; assay: Antitumor activity in L1210 cells xenografted B6D2F1 mouse at 80 mg/kg, ip relative to control; assay type: functional; details: route intraperitoneal; summary of the method: as §1
[18] = test system: Mus musculus; assay: Hematotoxicity in B6D2F1 mouse assessed as RBC count at 10 mg/kg, iv; assay type: organism-based; parameters: dose 10 mg/kg; details: in vivo
[19] = test system: Mus musculus; assay: Hematotoxicity in B6D2F1 mouse assessed as RBC count at 10 mg/kg, po; assay type: organism-based; parameters: dose 10 mg/kg, route oral; details: in vivo
[20] = test system: Mus musculus; assay: Hematotoxicity in B6D2F1 mouse assessed as WBC count at 10 mg/kg, iv; assay type: organism-based; parameters: dose 10 mg/kg, route intravenous; details: in vivo
[21] = test system: Mus musculus; assay: Hematotoxicity in B6D2F1 mouse assessed as platelet count at 10 mg/kg, iv; assay type: organism-based; parameters: dose 10 mg/kg, route intravenous; details: in vivo
[22] = test system: L1210; assay: Antitumor activity in L1210 cells xenografted B6D2F1 mouse at 10 mg/kg, ip relative to control; assay type: functional; details: route intraperitoneal; summary of the method: as §1
[23] = test system: Mus musculus; assay: Hematotoxicity in ip dosed B6D2F1 mouse assessed as decrease in RBC count; assay type: organism-based; details: in vivo; summary of the method: as §3
[24] = test system: Mus musculus; assay: Hematotoxicity in B6D2F1 mouse assessed as platelet count at 5 mg/kg, iv; assay type: organism-based; parameters: dose 5 mg/kg, route intravenous; details: in vivo
[25] = test system: Mus musculus; assay: Hematotoxicity in B6D2F1 mouse assessed as platelet count at 40 mg/kg, po; assay type: organism-based; parameters: dose 40 mg/kg, route oral; details: in vivo
[26] = test system: Mus musculus; assay: Hematotoxicity in B6D2F1 mouse assessed as RBC count at 40 mg/kg, po; assay type: organism-based; parameters: dose 40 mg/kg, route oral; details: in vivo
[27] = test system: LoVo; assay: Antiproliferative activity against LoVo cells after 72 hrs by MTT assay; assay type: functional, cell-based, Homo sapiens; details: lovo; summary of the method: as §2
[28] = test system: A549; assay: Antiproliferative activity against A549 cells after 72 hrs by MTT assay; assay type: functional, cell-based, Homo sapiens; details: a549; summary of the method: as §2
[29] = test system: Mus musculus; assay: Hematotoxicity in B6D2F1 mouse assessed as WBC count at 20 mg/kg, po; assay type: organism-based; parameters: dose 20 mg/kg, route oral; details: in vivo
[30] = test system: L1210; assay: Antitumor activity in L1210 cells xenografted B6D2F1 mouse at 40 mg/kg, ip relative to control; assay type: functional; details: route intraperitoneal; summary of the method: as §1

SMILES: CN(C)CCN1C(=O)c2cccc3cc(/N=C\c4cc(O)ccc4O)cc(c23)C1=O
- Activity [1]: 9.48 10^6 /uL
- Activity [2]: 148%
- Activity [3]: 42%
- pIC50 [4]: < 5.00
- Activity [5]: Toxic
- Activity [6]: 2.36 10^3 /uL
- MTD [7]: > 160 mg/kg
- pIC50 [8]: < 5.00
- Activity [9]: 1007 10^3 /uL
- Activity [10]: 4.07 10^3 /uL
- Activity [11]: 9.92 10^6 /uL
- Activity [12]: 3.09 10^3 /uL
- Activity [13]: 909 10^3 /uL
- pIC50 [14]: < 5.00
- pIC50 [15]: 5.11
- Activity [16]: Toxic
- Activity [17]: >300%
- Activity [18]: 9.54 10^6 /uL
- Activity [19]: 10.22 10^6 /uL
- Activity [20]: 3.05 10^3 /uL
- Activity [21]: 443 10^3 /uL
- Activity [22]: 151%
- Activity [23]: Toxic
- Activity [24]: 498 10^3 /uL
- Activity [25]: 1033 10^3 /uL
- Activity [26]: 7.87 10^6 /uL
- pIC50 [27]: 5.08
- pIC50 [28]: 5.04
- Activity [29]: 2.17 10^3 /uL
- Activity [30]: 232%
